# From ChEMBL document CHEMBL4190344, “Synthesis of substituted phenanthrene-9-benzimidazole conjugates: Cytotoxicity evaluation and apoptosis inducing studies” (Eur J Med Chem, 2017)
# Calls of active or inactive are those of the source. The rule behind the calls is not given here.
# Experiments:
# PC-3 [1] = assay: Cell cycle arrest in human PC3 cells assessed as accumulation at G0/G1 phase at 2.10 uM incubated for 24 hrs by propidium iodide staining based flow cytometry (reference value: 106.67%); type: functional
# PC-3 [2] = assay: Induction of mitochondrial membrane potential loss in human PC3 cells assessed as JC1 monomer level at 5 uM incubated for 24 hrs by JC1 staining based flow cytometry (reference value: 22.8%); type: functional
# PC-3 [3] = assay: Induction of apoptosis in human PC3 cells assessed as necrotic cells level at 5 uM incubated for 24 hrs by annexin V-FITC/propidium iodide dual staining based flow cytometry (reference value: 0.59%); type: functional
# How it was run: (§1)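 PC-3 cells were grown 24 h, then treated 24 h at 2.5, 5.0 or 10 µM. Cells were trypsinised, washed twice in ice-cold PBS and stained in binding buffer with Annexin V-FITC followed by propidium iodide at room temperature in the dark. 10,000 cells per sample were run on a flow cytometer, with quadrants scored as live, early apoptotic, late apoptotic or necrotic.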
# PC-3 [4] = assay: Induction of mitochondrial membrane potential loss in human PC3 cells assessed as JC1 monomer level at 10 uM incubated for 24 hrs by JC1 staining based flow cytometry (reference value: 22.8%); type: functional
# PC-3 [5] = assay: Induction of apoptosis in human PC3 cells assessed as viable cells level at 5 uM incubated for 24 hrs by annexin V-FITC/propidium iodide dual staining based flow cytometry (reference value: 76.73%); type: functional; how it was run: as §1
# PC-3 [6] = assay: Cell cycle arrest in human PC3 cells assessed as accumulation at S phase at 2.10 uM incubated for 24 hrs by propidium iodide staining based flow cytometry (reference value: 13.92%); type: functional
# PC-3 [7] = assay: Cell cycle arrest in human PC3 cells assessed as accumulation at S phase at 5 uM incubated for 24 hrs by propidium iodide staining based flow cytometry (reference value: 13.92%); type: functional
# PC-3 [8] = assay: Induction of morphological changes in human PC3 cells assessed as increase in cell detachment at 2.5 to 10 uM incubated for 48 hrs by phase contrast microscopy; type: functional, cell-based
# How it was run: (§2)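 PC-3 cells at 1 × 10^5 cells/mL adhered overnight, then received compound at 2.5, 5.0 or 10.0 µM. After 48 h, morphology (viable cell number, nuclear shrinkage, detachment) was imaged by phase contrast microscopy.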
# PC-3 [9] = assay: Cytotoxicity in human PC3 cells assessed as reduction in cell viability at 2.5 to 10 uM incubated for 48 hrs by phase contrast microscopy; type: functional, cell-based; how it was run: as §2
# PC-3 [10] = assay: Induction of apoptosis in human PC3 cells assessed as necrotic cells level at 10 uM incubated for 24 hrs by annexin V-FITC/propidium iodide dual staining based flow cytometry (reference value: 0.59%); type: functional; how it was run: as §1
# PC-3 [11] = assay: Cell cycle arrest in human PC3 cells assessed as accumulation at G2/M phase at 5 uM incubated for 24 hrs by propidium iodide staining based flow cytometry (reference value: 25.96%); type: functional
# PC-3 [12] = assay: Induction of mitochondrial membrane potential loss in human PC3 cells assessed as JC1 aggregate level at 2.5 uM incubated for 24 hrs by JC1 staining based flow cytometry (reference value: 76.94%); type: functional
# PC-3 [13] = assay: Induction of apoptosis in human PC3 cells assessed as necrotic cells level at 2.5 uM incubated for 24 hrs by annexin V-FITC/propidium iodide dual staining based flow cytometry (reference value: 0.59%); type: functional; how it was run: as §1
# PC-3 [14] = assay: Induction of apoptosis in human PC3 cells assessed as early apoptotic cells level at 2.5 uM incubated for 24 hrs by annexin V-FITC/propidium iodide dual staining based flow cytometry (reference value: 11.76%); type: functional; how it was run: as §1
# PC-3 [15] = assay: Induction of reactive oxygen species in human PC3 cells at 2.5 to 10 uM pre-incubated with NAC before compound addition for 6 hrs by DCFDA dye based spectrofluorometry; type: functional, cell-based
# How it was run: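 PC-3 cells (1 × 10^6 cells/mL) adhered overnight, then were treated at 2.5, 5.0 or 10.0 µM. Medium was replaced with DCFDA 10 µM for 30 min in the dark, and fluorescence read by spectrofluorometer at ex 488/em 525 nm. N-acetyl cysteine pretreatment before compound and H2O2 were used as comparisons.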
# PC-3 [16] = assay: Cell cycle arrest in human PC3 cells assessed as accumulation at G0/G1 phase at 5 uM incubated for 24 hrs by propidium iodide staining based flow cytometry (reference value: 56.67%); type: functional
# HCT-15 = assay: Cytotoxicity in human HCT15 cells incubated for 48 hrs by MTT assay; type: functional, cell-based; conditions: HCT-15, 48 h
# How it was run: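 Cells (1 × 10^4/well) were seeded in medium with 10% FBS and left 24 h at 37 °C. Compound diluted in medium was then added, alongside a vehicle control, for 48 h. MTT (5 mg/mL stock) was added for 4 h, formazan dissolved in DMSO and absorbance read at 570 nm. IC50 taken as the concentration giving 50% inhibition.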
# PC-3 [17] = assay: Induction of mitochondrial membrane potential loss in human PC3 cells incubated for 24 hrs by JC1 staining based flow cytometry (reference value: 76.94%); type: functional, cell-based
# PC-3 [18] = assay: Cell cycle arrest in human PC3 cells assessed as accumulation at G2/M phase at 2.5 uM incubated for 24 hrs by propidium iodide staining based flow cytometry (reference value: 25.96%); type: functional
# PC-3 [19] = assay: Induction of cell death in human PC3 cells assessed as induction of apoptotic body formation at 10 uM incubated for 48 hrs by acridine orange and ethidium bromide staining based fluorescence microscopy; type: functional
# How it was run: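 PC-3 cells (1 × 10^6 cells/mL) were treated with compound and kept 48 h at 37 °C, 5% CO2. Acridine orange and ethidium bromide (10 µg/mL) were added in equal volumes. After 10 min, cells were imaged by fluorescence microscopy (ex 488/em 550 nm, 200×).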
# PC-3 [20] = assay: Cell cycle arrest in human PC3 cells assessed as accumulation at G2/M phase at 10 uM incubated for 24 hrs by propidium iodide staining based flow cytometry (reference value: […])
# PC-3 [21] = assay: Induction of mitochondrial membrane potential loss in human PC3 cells assessed as JC1 monomer level at 2.5 uM incubated for 24 hrs by JC1 staining based flow cytometry (reference value: 22.8%); type: functional
# PC-3 [22] = assay: Induction of mitochondrial membrane potential loss in human PC3 cells assessed as JC1 aggregate level at 10 uM incubated for 24 hrs by JC1 staining based flow cytometry (reference value: 76.94%); type: functional
# PC-3 [23] = assay: Induction of apoptosis in human PC3 cells incubated for 24 hrs by annexin V-FITC/propidium iodide dual staining based flow cytometry; type: functional, cell-based; how it was run: as §1
compound,measurement,setting,value
COc1ccc2cc(-c3nc4ccc(F)cc4[nH]3)c3cc(OC)c(OC)cc3c2c1,Activity,PC-3 [1],38.61%
same,Activity,PC-3 [2],67.42%
same,Activity,PC-3 [3],0.44%
same,Activity,PC-3 [4],95.64%
same,Activity,PC-3 [5],32.12%
same,Activity,PC-3 [6],11.76%
same,Activity,PC-3 [7],14.21%
same,Activity,PC-3 [8],Active
same,Activity,PC-3 [9],Active
same,Activity,PC-3 [10],0.36%
same,Activity,PC-3 [11],29.78%
same,Activity,PC-3 [12],66.43%
same,Activity,PC-3 [13],0.21%
same,Activity,PC-3 [14],36.2%
same,Activity,PC-3 [15],inactive
same,Activity,PC-3 [16],49.29%
same,IC50,HCT-15,> 20 µM
same,Activity,PC-3 [17],Dose-dependent effect
same,Activity,PC-3 [18],27.8%
same,Activity,PC-3 [19],Active
same,Activity,PC-3 [20],44.16%
same,Activity,PC-3 [21],33.35%
same,Activity,PC-3 [22],4.29%
same,Activity,PC-3 [23],Dose-dependent effect
